Series [1] is described as follows: Selectivity ratio of IC50 for PDE11 to IC50 for PDE5. In a few lines:
(§1)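 The selectivity value is the IC50 at PDE11 or PDE6 divided by the IC50 at PDE5.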

The nature of series [2]: Selectivity ratio of IC50 for PDE6 to IC50 for PDE5. In a few lines: as §1
Series [3] addresses cGMP-specific 3',5'-cyclic phosphodiesterase (Homo sapiens, UniProt O76074). The series can be described thus: Inhibition of PDE5.
The species named for series [4] is Rattus norvegicus. Nature of the series: Antihypertensive activity in spontaneously hypertensive rat assessed as decrease of mean arterial blood pressure. The series is classed as functional, Artery. In a few lines:
(§2)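 Spontaneously hypertensive rats were dosed orally, or IV in some cases, with compound levels and blood pressure monitored. The read-out was the decrease in mean arterial pressure (MAP), scored as + for a 10–15 mmHg drop and ++ for a drop of >15 mmHg. Oral dosing at 5 mg/kg was followed for up to 20 h post dose.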

Another series deals with hERG (KCNH2) (Homo sapiens, UniProt Q12809). Nature of the series: Displacement of [3H]dofetilide from human ERG expressed in HEK293 cells at 10 uM. The series is classed as cell-based. Particulars: HEK293 cells that express human ERG, probe [3H]dofetilide. In general terms: Displacement assays read how much labelled ligand stays bound in the presence of the test substance.

Series [5] addresses Voltage-gated inwardly rectifying potassium channel KCNH2 (Homo sapiens, UniProt Q12809). Nature of the series: Inhibition of human ERG expressed by patch clam electrophysiology assay.
A short description of series [6]: Clearance in Beagle dog at 0.2 mg/kg, iv. The format is ADME, organism-based, Canis lupus familiaris. Also on record: dose 0.2 mg/kg, route intravenous. Conditions: in vivo. The essentials: (§3)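 Beagle dogs of about 10 kg were dosed at 0.2–0.5 mpk. From the plasma profile, terminal half-life was reported in h, clearance in mL/min/kg and steady-state volume of distribution in L/kg.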

Series [7] is described as follows: Half life in Beagle dog at 0.2 mg/kg, iv. The format is ADME, organism-based, Canis lupus familiaris. The arrangement: dose 0.2 mg/kg, route intravenous. Particulars: in vivo. In a few lines:
as §3

Series [8] has as its system Rattus norvegicus. Nature of the series: Antihypertensive activity in spontaneously hypertensive rat assessed as decrease of mean arterial blood pressure at 1.5 mg/kg, iv after 6 hrs. The format is functional, Artery. The essentials: (§4)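 Spontaneously hypertensive rats received a single IV dose of 1.5 mg/kg. Mean arterial blood pressure was monitored after dosing, and the decrease in MAP was read at 2 h and 6 h post dose. Compound blood levels were also monitored, including the free fraction at 6 h.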

Series [9] has as its system Rattus norvegicus. Nature of the series: Antihypertensive activity in spontaneously hypertensive rat assessed as decrease of mean arterial blood pressure at 5 mg/kg, po up to 20 hrs. The series is classed as functional, organism-based. Also on record: dose 5 mg/kg. Particulars: Artery. The essentials: as §2
Series [10] relates to Rattus norvegicus. Nature of the series: Antihypertensive activity in spontaneously hypertensive rat assessed as decrease of mean arterial blood pressure at 5 mg/kg, po. The series is classed as functional, Artery. The essentials:
as §2

The nature of series [11]: Half life in human liver microsomes. The series is classed as ADME, Microsome.
The nature of series [12]: Volume of distribution at steady state in Beagle dog at 0.2 mg/kg, iv. The series is classed as ADME, organism-based, Canis lupus familiaris. Also on record: dose 0.2 mg/kg, route intravenous. Particulars: in vivo, read-out: Vdss. In a few lines: as §3
Series [13] has as its system Rattus norvegicus. The series can be described thus: Antihypertensive activity in spontaneously hypertensive rat assessed as decrease of mean arterial blood pressure at 1.5 mg/kg, iv after 2 hrs. The series is classed as functional, Artery. In a few lines:
as §4

Series [14] in a line: Metabolic stability in human liver microsomes assessed as compound remaining after 30 mins. The format is ADME, Microsome. Particulars: read-out: Stability.
The nature of series [15]: Inhibition of PDE6.

Active and inactive are the calls of the source. No cut-off for these calls is given here.

hERG (KCNH2), sequence (Q12809 whole entry): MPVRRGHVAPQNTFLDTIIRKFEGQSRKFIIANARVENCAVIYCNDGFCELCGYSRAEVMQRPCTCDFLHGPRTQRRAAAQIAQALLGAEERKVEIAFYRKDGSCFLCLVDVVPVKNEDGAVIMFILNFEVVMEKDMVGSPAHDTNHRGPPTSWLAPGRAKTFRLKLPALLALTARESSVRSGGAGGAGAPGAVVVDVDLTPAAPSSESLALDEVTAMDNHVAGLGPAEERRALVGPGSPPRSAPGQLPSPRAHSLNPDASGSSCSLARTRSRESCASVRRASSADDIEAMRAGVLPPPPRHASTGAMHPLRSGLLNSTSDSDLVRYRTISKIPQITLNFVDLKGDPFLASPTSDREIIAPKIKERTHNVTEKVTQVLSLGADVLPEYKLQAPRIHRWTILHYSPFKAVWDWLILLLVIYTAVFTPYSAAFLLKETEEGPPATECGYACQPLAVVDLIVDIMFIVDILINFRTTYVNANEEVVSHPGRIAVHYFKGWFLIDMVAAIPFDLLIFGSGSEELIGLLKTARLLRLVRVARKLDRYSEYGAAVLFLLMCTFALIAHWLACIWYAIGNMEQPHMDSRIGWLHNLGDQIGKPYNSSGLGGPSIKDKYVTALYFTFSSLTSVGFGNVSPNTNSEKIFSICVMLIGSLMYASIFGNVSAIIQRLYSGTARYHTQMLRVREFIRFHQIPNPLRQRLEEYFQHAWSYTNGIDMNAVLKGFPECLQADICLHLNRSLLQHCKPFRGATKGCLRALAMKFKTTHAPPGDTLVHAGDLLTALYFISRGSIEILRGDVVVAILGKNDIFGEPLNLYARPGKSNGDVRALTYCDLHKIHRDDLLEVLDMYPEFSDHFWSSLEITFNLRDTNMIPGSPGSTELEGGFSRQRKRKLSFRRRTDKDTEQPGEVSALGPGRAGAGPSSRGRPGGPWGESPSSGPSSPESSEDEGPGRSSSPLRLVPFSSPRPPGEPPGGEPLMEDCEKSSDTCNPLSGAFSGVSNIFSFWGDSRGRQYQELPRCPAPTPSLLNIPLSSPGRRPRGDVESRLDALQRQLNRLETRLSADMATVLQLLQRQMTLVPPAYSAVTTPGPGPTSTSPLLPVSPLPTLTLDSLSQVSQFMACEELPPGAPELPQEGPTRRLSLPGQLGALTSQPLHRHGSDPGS
Voltage-gated inwardly rectifying potassium channel KCNH2, sequence (Q12809 whole entry): as above

A word on the IC50: it is the concentration needed to halve the response being measured. Read a low IC50 as higher potency. With `CCc1nn(CCOCC(F)(F)F)c2c(Nc3ccncn3)nc(N3CCCN(C)CC3)nc12`, the Ratio IC50 in [1] stood at 287; in series [2], 309. In addition, inhibition in [3] was half-maximal at 6.48 nM (IC50).
With `CCc1nn(CCOCC(F)(F)F)c2c(Nc3ccc(F)cc3)nc(N3CCNCC3)nc12`, half-maximal inhibition in series [3] (IC50) was put at 0.09 nM.
With `CCc1nn(CCOCC(F)(F)F)c2c(Nc3ccncn3)nc(N3CCNCC3)nc12`, in the series listed under Rattus norvegicus [4], the Activity was determined as 10 mmHg. The molecule further registered an IC50 in series [3] of 0.15 nM.
With `CCCOCCn1nc(CC)c2nc(N3CCNCC3)nc(Nc3ccccn3)c21`, in series [3], the IC50 is 0.3 nM.
What is called inhibition is the change of the read-out against control, counted positive when it falls. A low value points to a response near the control. On to `Cc1nn(CCOCC(F)(F)F)c2c(Nc3ccncn3)nc(N3CCN[C@H](C)C3)nc12`, for which the Activity in the series filed under Rattus norvegicus [4] was over 15 mmHg. On hERG (KCNH2), this molecule showed an inhibition at 10 µM of 24.7%. This molecule also came in with an IC50 in series [3] of 0.14 nM.
In series [3], `CCc1nn(CCOCC(F)(F)F)c2c(Nc3cccc(C)n3)nc(N3CCNCC3)nc12` had an IC50 of 1.01 nM.
On to `CCc1nn(CCOC(C)C)c2c(Nc3ccccn3)nc(N3CCNCC3)nc12`, for which the results for the Ratio IC50 in series [1] and in [2] were 52 and 50, respectively. The molecule also registered an IC50 in series [3] of 0.86 nM.
With `Cc1cccc(Nc2nc(N3CCNCC3)nc3c(C)nn(CCOCC(F)(F)F)c23)n1`, on hERG (KCNH2), the inhibition at 10 µM is 40%. Moreover, the values for the IC50 in series [3] and in [5] were 0.78 nM and 560 nM, respectively.
Broadly, the clearance is the volume of plasma or blood freed of the substance per unit of time. Higher therefore signals efficient removal. Broadly, the half-life is the time in which the quantity being followed falls by half. Low values mean fast loss, high ones slow loss. For the molecule `CCc1nn(CCOCC(F)(F)F)c2c(Nc3ccncn3)nc(N3CCN[C@H](C)C3)nc12`, the Activity is over 15 mmHg in the series listed under Rattus norvegicus [4], 23 mmHg in the series with Rattus norvegicus [8], 27 mmHg in the series on Rattus norvegicus [10] and 27 mmHg in the series with Rattus norvegicus [13]. The molecule further had a clearance in [6] of 18.5 mL/min/kg. In addition, the half-life in [7] was 306 min; in [11] it was 42 min. The result with Rattus norvegicus [9] was Active. Moreover, in series [12], the Vd was 7.8 L/kg. Also, in series [3], the concentration for half-maximal inhibition (IC50) came to 0.07 nM.
Take `CCc1nn(CCOCC(F)(F)F)c2c(Nc3ccncn3)nc(NCCN)nc12`: the Ratio IC50 in [1] and in [2] was over 210 in each case. The half-maximal inhibitory concentration (IC50) in [3] amounted to 9.52 nM.
Take `CCc1nn(CCOCC(F)(F)F)c2c(Nc3ccccn3)nc(N3CCNCC3)nc12`: the Ratio IC50 in series [1] is 450; in series [2], 150. Besides, the remaining at 0.5 h in series [14] worked out at 91%. The half-maximal inhibitory concentration (IC50) in [3] amounted to 0.65 nM.
In turn, `Cc1nn(CCOCC(F)(F)F)c2c(Nc3ccncn3)nc(N3CCN[C@@H](C)C3)nc12` registered an IC50 in series [3] of 0.94 nM.
In the case of `CCOCCn1nc(CC)c2nc(N3CCNCC3)nc(Nc3cccc(C)n3)c21`, the IC50 in series [15] came to 946 nM.
Molecule `CCc1nn(CCOCC(F)(F)F)c2c(Nc3ccncn3)nc(N3CCNC(=O)C3)nc12` came in with an IC50 in series [3] of 2.96 nM.
On to `CCc1nn(CCOCC(F)(F)F)c2c(Nc3ccncn3)nc(N(C)C3CCN(C)CC3)nc12`, for which the Ratio IC50 in series [1] stood at 5650; in [2], 285. In addition, the remaining at 0.5 h in series [14] came out at 31%. The molecule further showed a half-maximal inhibitory concentration (IC50) in series [3] of 0.35 nM.
In turn, `CCCc1nn(C)c2c(=O)[nH]c(-c3cc(S(=O)(=O)N4CCN(C)CC4)ccc3OCC)nc12` showed an IC50 in [15] of 30 nM.
With `CCc1nn(CCOCC(F)(F)F)c2c(Nc3cc(C)ccn3)nc(N3CCNCC3)nc12`, the Ratio IC50 in [1] was 170; in series [2] it was 220. Further, the remaining at 0.5 h in [14] was determined as 80%. This molecule also yielded an IC50 in [3] of 3.28 nM.
Take `Cc1nn(CCOCC(F)(F)F)c2c(Nc3ccncn3)nc(N3CCCNCC3)nc12`: the Ratio IC50 in series [1] came to 204; in series [2], 35. Also, the half-inhibitory concentration (IC50) in series [3] amounted to 9.79 nM.
The like results for `CCc1nn(CCOCC(F)(F)F)c2c(Nc3ccncn3)nc(N3CCCNCC3)nc12` were, in that order, 635, 69 and 3.15 nM.
The like results for `CCc1nn(CCOCC(F)(F)F)c2c(Nc3ccncn3)nc(N3CCOCC3)nc12` were, in that order, 5100, 107 and 3.92 nM.
Regarding `Cc1ccnc(Nc2nc(N3CCNCC3)nc3c(C)nn(CCOCC(F)(F)F)c23)c1`, the Ratio IC50 in [1] came to 280; in [2], 510. The remaining at 0.5 h in series [14] stood at 75%. Moreover, the IC50 in series [3] amounted to 1.84 nM.

The values above are taken from ChEMBL document CHEMBL1157119, “1-(2-(2,2,2-trifluoroethoxy)ethyl-1H-pyrazolo[4,3-d]pyrimidines as potent phosphodiesterase 5 (PDE5) inhibitors” (Bioorg Med Chem Lett, 2010).
